In ChEMBL document CHEMBL1132410, “5-Chloro-N-(4-methoxy-3-piperazin-1-yl- phenyl)-3-methyl-2-benzothiophenesulfon- amide (SB-271046): a potent, selective, and orally bioavailable 5-HT6 receptor antagonist” (J Med Chem, 1999):
Blank lines part the entries; values can stand above or below the molecule they belong to.

Experiments:
[1] = target: 5-hydroxytryptamine receptor 6 (Homo sapiens, UniProt P50406); assay: Binding affinity against human cloned 5-hydroxytryptamine 6 receptor in HeLa cells using [3H]LSD; assay type: cell-based
How it was run: (§1)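 Radioligand binding at human cloned receptors; cell hosts and radioligands as listed per line: 5-HT1A, 5-HT2A, 5-HT2B, 5-HT2C and 5-HT7 in HEK 293 cells; 5-HT1B, 5-HT1D, 5-HT1E, 5-HT1F, D2 and D3 in CHO cells; 5-HT6 in HeLa cells. Values are the mean of at least two determinations, each within 0.2 log unit of the mean.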

Homo sapiens = species: Homo sapiens; assay: Selectivity for 5-HT6 receptors with respect to the 5-HT1A, 5-HT1B, 5-HT1D, 5-HT1E, 5-HT1F, 5-HT2A, 5-HT2B, 5-HT2C, 5-HT4, 5-HT7, Alpha-1B, D2, D3 receptors.
[2] = target: 5-hydroxytryptamine receptor 2B (Homo sapiens, UniProt P41595); assay: Compound was tested for its binding affinity against cloned human 5-hydroxytryptamine 2B receptor in HEK 293 cells using [3H]5-HT; assay type: cell-based, HEK293; how it was run: as §1
D(2) dopamine receptor = D(2) dopamine receptor (Homo sapiens, UniProt P14416); assay: Compound was tested for its binding affinity against Dopamine receptor D2 in human cloned receptors in CHO cells using [125 I]iodosulpride; assay type: cell-based; how it was run: as §1
[3] = target: 5-hydroxytryptamine receptor 1E (Homo sapiens, UniProt P28566); assay: Compound was tested for its binding affinity against cloned human 5-hydroxytryptamine 1E receptor in CHO cells using [3H]-5-HT; assay type: cell-based; how it was run: as §1
[4] = target: T1, Alpha-1B adrenergic receptor (Homo sapiens, UniProt P35368); assay: Compound was tested for its binding affinity against adrenergic Alpha-1B adrenergic receptor
T1 sequence (P35368 whole entry): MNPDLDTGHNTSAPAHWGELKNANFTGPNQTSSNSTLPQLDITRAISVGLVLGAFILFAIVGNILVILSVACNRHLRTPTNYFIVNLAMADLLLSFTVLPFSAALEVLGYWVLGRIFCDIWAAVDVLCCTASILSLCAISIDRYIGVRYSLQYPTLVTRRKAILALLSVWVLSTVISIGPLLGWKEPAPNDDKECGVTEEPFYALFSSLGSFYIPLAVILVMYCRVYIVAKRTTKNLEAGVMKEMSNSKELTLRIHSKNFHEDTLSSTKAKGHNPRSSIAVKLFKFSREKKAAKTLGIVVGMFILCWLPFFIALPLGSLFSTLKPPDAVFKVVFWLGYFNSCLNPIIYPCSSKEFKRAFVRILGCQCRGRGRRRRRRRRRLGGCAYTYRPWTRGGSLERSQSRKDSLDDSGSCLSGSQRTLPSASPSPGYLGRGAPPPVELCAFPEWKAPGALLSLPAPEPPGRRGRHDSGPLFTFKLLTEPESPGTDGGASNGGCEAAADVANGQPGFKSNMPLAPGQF

[5] = target: T2, 5-hydroxytryptamine receptor 2C (Homo sapiens, UniProt P28335); assay: Compound was tested for its binding affinity against human cloned 5-hydroxytryptamine 2C receptor in HEK 293 cells using [3H]mesulergine; assay type: cell-based, HEK293; how it was run: as §1
T2 sequence (P28335 whole entry): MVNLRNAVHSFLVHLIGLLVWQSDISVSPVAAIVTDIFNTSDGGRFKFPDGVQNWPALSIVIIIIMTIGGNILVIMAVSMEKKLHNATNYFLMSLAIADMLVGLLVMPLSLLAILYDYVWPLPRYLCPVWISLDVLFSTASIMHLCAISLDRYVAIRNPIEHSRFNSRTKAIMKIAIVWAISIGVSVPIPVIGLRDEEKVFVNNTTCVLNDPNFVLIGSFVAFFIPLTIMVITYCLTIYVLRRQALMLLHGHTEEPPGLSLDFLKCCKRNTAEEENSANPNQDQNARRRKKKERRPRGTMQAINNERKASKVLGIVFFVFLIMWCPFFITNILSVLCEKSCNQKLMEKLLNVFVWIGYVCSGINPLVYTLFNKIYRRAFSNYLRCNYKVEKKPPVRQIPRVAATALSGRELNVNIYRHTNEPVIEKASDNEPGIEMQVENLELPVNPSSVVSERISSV

[6] = target: T3, 5-hydroxytryptamine receptor 1F (Homo sapiens, UniProt P30939); assay: Compound was tested for its binding affinity against 5-hydroxytryptamine 1F receptor in human cloned receptors in CHO cells using [3H]5-HT; assay type: cell-based; how it was run: as §1
T3 sequence (P30939 whole entry): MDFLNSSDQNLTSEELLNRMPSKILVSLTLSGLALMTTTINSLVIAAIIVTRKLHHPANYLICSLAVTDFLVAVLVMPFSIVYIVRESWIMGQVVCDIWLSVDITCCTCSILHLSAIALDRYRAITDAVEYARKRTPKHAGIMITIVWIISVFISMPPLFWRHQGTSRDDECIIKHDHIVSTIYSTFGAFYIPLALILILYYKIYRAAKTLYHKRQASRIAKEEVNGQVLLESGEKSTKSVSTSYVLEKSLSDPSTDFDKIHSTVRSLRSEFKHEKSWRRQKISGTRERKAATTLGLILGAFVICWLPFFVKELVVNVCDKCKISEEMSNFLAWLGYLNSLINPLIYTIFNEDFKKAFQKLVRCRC

[7] = target: 5-hydroxytryptamine receptor 2A (Homo sapiens, UniProt P28223); assay: Compound was tested for its binding affinity against 5-hydroxytryptamine 2A receptor in human cloned receptors in HEK 293 cells using [3H]ketanserin; assay type: cell-based, HEK293; how it was run: as §1
Cytochrome P450 2C9 = Cytochrome P450 2C9 (Homo sapiens, UniProt P11712); assay: Inhibitory potential of human cytochrome P450 2C9 as Tolbutamide methylhydroxylation (100 uM); assay type: ADME
How it was run: (§2)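 Heterologously expressed human CYP isoforms in isoform-selective assays, with substrate at its Km. CYP1A2: caffeine N3-demethylation (500 μM). CYP2C9: tolbutamide methylhydroxylation (100 μM). CYP2C19: S-mephenytoin 4-hydroxylation (100 μM). CYP2D6: bufuralol 1'-hydroxylation (10 μM). CYP3A4: total cyclosporin oxidation (1 μM). IC50 is the mean of duplicate determinations, agreeing within 10%.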

Cytochrome P450 2D6 = Cytochrome P450 2D6 (Homo sapiens, UniProt P10635); assay: Inhibition of human cytochrome P450 2D6 as bufuralol 1''-hydroxylation (10 uM); assay type: ADME; how it was run: as §2
Cytochrome P450 1A2 = target: T4, Cytochrome P450 1A2 (Homo sapiens, UniProt P05177); assay: Inhibition of human cytochrome P450 1A2 activity as caffeine N3 demethylation (500 uM); assay type: ADME; how it was run: as §2
T4 sequence (P05177 whole entry): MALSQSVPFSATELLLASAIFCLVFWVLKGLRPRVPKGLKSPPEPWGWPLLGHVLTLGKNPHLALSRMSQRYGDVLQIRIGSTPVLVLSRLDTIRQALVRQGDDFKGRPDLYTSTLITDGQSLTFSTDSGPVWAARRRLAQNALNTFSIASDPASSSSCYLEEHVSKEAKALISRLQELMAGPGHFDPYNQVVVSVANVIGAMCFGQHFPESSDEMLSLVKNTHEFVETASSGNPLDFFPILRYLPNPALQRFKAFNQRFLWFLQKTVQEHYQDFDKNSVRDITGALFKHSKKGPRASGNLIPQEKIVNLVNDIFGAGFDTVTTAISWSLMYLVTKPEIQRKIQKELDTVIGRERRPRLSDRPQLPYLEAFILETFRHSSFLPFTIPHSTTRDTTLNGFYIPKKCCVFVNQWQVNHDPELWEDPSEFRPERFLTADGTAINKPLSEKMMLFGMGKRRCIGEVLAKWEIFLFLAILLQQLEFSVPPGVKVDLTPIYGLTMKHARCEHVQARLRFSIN

Cytochrome P450 2C19 = Cytochrome P450 2C19 (Homo sapiens, UniProt P33261); assay: Inhibition of human cytochrome P450 2C19 as S-mephenytoin-4-hydroxylation (100 uM); assay type: ADME; how it was run: as §2
[8] = target: 5-hydroxytryptamine receptor 1B (Homo sapiens, UniProt P28222); assay: Compound was tested for its binding affinity against human cloned 5-hydroxytryptamine 1B receptor in CHO cells using [3H]5-HT; assay type: cell-based; how it was run: as §1
[9] = target: 5-hydroxytryptamine receptor 1D (Homo sapiens, UniProt P28221); assay: Compound was tested for its binding affinity against human cloned 5-hydroxytryptamine 1D receptor in CHO cells using [3H]5-HT; assay type: cell-based; how it was run: as §1
Cytochrome P450 3A4 = Cytochrome P450 3A4 (Homo sapiens, UniProt P08684); assay: Inhibition of human cytochrome P450 3A4 as total cyclosporin oxidation (1 uM); assay type: ADME
How it was run: as §2, with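 “μM).” for “μM). IC50 is the mean of duplicate determinations, agreeing within 10%.”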

[10] = target: 5-hydroxytryptamine receptor 4 (Homo sapiens, UniProt Q13639); assay: Compound was tested for its binding affinity against 5-hydroxytryptamine 4 receptor
[11] = target: 5-hydroxytryptamine receptor 7 (Homo sapiens, UniProt P34969); assay: Compound was tested for its binding affinity against human cloned 5-hydroxytryptamine 7 receptor in HEK 293 cells using [3H]5-CT; assay type: cell-based, HEK293; how it was run: as §1
D(3) dopamine receptor = D(3) dopamine receptor (Homo sapiens, UniProt P35462); assay: Compound was tested for its binding affinity against Dopamine receptor D3 in human cloned receptors in CHO cells using [125 I]iodosulpride; assay type: cell-based; how it was run: as §1
[12] = target: T5, 5-hydroxytryptamine receptor 1A (Homo sapiens, UniProt P08908); assay: Compound was tested for its binding affinity against 5-hydroxytryptamine 1A receptor in human cloned receptors in HEK 293 cells using [3H]8-OH-DPAT; assay type: cell-based, HEK293; how it was run: as §1
T5 sequence (P08908 whole entry): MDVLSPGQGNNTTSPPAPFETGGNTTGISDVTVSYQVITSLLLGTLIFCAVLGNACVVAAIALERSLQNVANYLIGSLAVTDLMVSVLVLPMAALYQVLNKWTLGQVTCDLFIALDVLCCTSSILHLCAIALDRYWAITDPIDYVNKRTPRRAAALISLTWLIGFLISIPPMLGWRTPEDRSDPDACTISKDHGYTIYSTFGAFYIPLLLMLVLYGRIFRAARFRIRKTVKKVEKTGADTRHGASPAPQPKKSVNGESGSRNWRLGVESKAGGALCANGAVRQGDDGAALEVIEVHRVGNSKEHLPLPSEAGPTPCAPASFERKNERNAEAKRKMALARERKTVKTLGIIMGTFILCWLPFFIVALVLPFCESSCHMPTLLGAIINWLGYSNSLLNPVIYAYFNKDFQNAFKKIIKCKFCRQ

[13] = target: T1, Alpha-1B adrenergic receptor; assay: Compound was tested for its binding affinity against Alpha-1B adrenergic receptor

Chain of 5-hydroxytryptamine receptor 6 (P50406 whole entry): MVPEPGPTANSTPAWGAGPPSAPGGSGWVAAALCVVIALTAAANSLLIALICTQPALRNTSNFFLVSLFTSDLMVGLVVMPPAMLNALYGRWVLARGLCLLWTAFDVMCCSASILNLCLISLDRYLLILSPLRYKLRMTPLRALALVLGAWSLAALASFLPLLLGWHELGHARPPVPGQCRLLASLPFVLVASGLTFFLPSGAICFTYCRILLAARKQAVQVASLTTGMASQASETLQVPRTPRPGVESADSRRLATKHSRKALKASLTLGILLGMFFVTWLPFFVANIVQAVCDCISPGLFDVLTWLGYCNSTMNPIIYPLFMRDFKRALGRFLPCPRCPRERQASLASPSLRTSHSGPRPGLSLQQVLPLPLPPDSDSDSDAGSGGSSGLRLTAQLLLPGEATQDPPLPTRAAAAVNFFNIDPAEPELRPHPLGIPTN
Chain of D(2) dopamine receptor (P14416 whole entry): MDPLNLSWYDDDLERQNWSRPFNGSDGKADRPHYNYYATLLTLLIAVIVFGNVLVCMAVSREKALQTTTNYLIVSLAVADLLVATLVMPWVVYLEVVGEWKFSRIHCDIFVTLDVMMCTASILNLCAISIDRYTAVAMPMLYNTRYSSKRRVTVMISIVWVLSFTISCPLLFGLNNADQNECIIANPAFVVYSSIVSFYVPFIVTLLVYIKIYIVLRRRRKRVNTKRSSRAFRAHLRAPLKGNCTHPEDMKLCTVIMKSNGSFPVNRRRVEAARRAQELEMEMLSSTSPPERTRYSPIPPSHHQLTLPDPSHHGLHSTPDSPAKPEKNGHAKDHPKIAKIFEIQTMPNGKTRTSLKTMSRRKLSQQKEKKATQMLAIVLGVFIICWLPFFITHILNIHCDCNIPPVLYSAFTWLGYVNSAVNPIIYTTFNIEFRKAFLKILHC
Chain of 5-hydroxytryptamine receptor 1E (P28566 whole entry): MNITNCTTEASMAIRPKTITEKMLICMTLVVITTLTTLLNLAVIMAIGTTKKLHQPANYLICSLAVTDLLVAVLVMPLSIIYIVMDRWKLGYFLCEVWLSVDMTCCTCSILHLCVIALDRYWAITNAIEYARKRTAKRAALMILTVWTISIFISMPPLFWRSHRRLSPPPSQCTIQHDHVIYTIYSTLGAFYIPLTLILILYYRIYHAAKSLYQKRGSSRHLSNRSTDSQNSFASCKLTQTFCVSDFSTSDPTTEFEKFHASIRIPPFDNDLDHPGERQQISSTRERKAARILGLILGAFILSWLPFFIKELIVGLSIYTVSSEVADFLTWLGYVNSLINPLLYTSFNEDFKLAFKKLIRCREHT
Chain of 5-hydroxytryptamine receptor 2A (P28223 whole entry): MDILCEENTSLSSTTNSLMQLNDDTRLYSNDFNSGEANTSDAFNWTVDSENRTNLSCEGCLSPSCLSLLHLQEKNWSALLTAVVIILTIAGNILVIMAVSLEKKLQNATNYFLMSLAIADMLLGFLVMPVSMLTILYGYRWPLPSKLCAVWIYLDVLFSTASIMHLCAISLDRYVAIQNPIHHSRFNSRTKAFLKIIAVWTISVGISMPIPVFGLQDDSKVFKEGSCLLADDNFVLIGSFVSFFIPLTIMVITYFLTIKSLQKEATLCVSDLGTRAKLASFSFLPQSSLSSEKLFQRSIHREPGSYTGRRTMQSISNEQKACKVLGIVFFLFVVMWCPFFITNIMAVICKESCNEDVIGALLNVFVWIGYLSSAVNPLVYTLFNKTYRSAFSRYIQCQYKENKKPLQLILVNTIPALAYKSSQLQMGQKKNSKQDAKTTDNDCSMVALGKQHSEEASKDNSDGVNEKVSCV
Chain of 5-hydroxytryptamine receptor 1B (P28222 whole entry): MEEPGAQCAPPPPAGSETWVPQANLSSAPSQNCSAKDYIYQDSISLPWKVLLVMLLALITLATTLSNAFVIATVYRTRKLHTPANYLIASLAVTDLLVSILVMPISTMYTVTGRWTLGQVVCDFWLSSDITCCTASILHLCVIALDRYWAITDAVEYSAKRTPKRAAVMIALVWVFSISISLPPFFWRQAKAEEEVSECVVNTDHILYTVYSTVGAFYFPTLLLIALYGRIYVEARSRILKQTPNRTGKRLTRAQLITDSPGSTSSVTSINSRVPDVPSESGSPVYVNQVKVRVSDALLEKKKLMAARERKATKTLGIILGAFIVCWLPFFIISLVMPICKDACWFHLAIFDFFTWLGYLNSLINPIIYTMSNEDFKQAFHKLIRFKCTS
Chain of 5-hydroxytryptamine receptor 2B (P41595 whole entry): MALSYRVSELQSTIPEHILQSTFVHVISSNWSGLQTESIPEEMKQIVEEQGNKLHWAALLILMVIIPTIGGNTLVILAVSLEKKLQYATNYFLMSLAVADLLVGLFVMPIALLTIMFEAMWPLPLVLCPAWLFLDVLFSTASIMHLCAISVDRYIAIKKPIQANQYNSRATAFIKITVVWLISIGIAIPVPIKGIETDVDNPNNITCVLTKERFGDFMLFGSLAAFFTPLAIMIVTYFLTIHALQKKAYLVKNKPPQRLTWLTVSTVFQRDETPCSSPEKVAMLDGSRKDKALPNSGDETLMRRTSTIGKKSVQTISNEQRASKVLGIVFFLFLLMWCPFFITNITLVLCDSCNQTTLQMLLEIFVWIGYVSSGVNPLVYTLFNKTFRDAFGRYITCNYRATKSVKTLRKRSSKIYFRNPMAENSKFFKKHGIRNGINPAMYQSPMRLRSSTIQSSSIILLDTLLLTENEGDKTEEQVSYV
Chain of 5-hydroxytryptamine receptor 1D (P28221 whole entry): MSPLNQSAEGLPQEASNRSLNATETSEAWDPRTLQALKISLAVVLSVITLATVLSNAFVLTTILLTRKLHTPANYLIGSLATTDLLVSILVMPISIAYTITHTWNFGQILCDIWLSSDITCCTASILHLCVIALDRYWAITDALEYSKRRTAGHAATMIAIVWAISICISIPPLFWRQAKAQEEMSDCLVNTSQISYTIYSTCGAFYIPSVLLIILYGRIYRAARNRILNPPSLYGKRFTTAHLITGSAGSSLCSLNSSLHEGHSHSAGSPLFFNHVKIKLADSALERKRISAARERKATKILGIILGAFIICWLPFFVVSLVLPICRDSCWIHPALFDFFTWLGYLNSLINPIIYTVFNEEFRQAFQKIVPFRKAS
Chain of 5-hydroxytryptamine receptor 4 (Q13639 whole entry): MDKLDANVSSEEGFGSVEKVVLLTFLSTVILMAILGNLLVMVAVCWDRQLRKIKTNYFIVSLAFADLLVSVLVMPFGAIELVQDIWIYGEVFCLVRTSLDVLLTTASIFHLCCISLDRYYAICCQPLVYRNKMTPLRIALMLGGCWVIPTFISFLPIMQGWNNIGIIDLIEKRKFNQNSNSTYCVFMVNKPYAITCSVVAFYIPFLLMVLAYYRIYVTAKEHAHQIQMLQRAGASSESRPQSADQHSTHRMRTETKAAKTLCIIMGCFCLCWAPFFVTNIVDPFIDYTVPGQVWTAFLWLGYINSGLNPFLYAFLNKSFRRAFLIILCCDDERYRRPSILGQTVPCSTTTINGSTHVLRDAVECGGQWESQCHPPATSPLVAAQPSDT
Chain of Cytochrome P450 2C9 (P11712 whole entry, canonical isoform): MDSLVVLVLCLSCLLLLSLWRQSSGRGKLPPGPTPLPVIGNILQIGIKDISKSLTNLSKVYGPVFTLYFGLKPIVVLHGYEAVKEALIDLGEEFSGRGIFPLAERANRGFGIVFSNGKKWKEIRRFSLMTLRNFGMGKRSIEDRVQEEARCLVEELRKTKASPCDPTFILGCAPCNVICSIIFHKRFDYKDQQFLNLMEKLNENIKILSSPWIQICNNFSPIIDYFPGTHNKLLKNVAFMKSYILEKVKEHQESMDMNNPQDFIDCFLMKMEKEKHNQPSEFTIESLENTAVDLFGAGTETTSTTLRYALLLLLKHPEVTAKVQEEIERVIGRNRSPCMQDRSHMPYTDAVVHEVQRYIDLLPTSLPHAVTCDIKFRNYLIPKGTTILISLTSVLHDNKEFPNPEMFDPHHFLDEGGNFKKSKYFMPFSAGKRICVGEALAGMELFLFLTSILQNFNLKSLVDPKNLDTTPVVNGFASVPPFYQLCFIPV
Chain of D(3) dopamine receptor (P35462 whole entry): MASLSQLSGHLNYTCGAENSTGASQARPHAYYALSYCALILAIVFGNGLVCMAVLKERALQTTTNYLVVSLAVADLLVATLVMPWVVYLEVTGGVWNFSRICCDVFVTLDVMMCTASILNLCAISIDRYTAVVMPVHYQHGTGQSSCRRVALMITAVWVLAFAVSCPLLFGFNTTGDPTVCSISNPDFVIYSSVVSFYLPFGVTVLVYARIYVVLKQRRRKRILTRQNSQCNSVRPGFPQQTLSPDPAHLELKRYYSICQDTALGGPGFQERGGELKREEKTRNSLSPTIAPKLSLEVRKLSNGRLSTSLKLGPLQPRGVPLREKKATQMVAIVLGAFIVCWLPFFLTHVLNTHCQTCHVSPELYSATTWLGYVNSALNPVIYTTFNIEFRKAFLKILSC
Chain of Cytochrome P450 2D6 (P10635 whole entry): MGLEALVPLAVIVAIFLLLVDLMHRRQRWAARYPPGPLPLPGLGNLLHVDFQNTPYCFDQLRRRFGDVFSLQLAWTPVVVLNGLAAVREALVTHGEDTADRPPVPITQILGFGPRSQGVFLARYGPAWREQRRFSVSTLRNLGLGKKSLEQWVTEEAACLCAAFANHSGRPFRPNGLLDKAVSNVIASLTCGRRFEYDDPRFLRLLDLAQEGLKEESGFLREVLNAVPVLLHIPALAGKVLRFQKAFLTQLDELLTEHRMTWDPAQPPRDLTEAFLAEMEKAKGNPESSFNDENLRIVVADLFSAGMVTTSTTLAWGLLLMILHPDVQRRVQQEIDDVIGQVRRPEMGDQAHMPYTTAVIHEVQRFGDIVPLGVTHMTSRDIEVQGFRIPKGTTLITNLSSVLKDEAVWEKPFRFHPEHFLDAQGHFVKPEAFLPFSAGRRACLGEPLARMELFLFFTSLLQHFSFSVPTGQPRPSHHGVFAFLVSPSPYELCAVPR

SMILES: CNc1cc(NS(=O)(=O)c2ccc(N)cc2)nc(NC)n1
Ki [1]: 50.1 nM

SMILES: COc1ccc(NS(=O)(=O)c2cn(C)cn2)cc1N1CCN(C)CC1
Ki [1]: 794 nM

SMILES: COc1ccc(NS(=O)(=O)c2sc3ccc(Cl)cc3c2C)cc1N1CCNCC1
Ki [2]: > 3980 nM
Ki (D(2) dopamine receptor): 2510 nM
Ki [3]: > 10000 nM
Ki [4]: 2000 nM
Ki [5]: 2000 nM
Ki [6]: > 1000 nM
Ki [7]: > 2510 nM
IC50 (Cytochrome P450 2C9): > 100000 nM
IC50 (Cytochrome P450 2D6): 32000 nM
IC50 (Cytochrome P450 1A2): 66000 nM
IC50 (Cytochrome P450 2C19): 26000 nM
Ki [8]: 794 nM
Ki [9]: 251 nM

SMILES: COc1ccc(NS(=O)(=O)c2cccc(I)c2)cc1N1CCN(C)CC1
Ki [1]: 0.794 nM
Selectivity (Homo sapiens): > 200

SMILES: COc1ccc(NS(=O)(=O)c2c(F)c(Br)cc(F)c2Br)cc1N1CCN(C)CC1
Ki [1]: 3.16 nM
Selectivity (Homo sapiens): > 300

SMILES: COc1ccc(NS(=O)(=O)c2ccc(Br)cc2)cc1N1CCN(C)CC1
IC50 (Cytochrome P450 3A4): 6000 nM
Ki [10]: 2510 nM
Ki [2]: 631 nM
Ki [1]: 5.01 nM
Ki (D(2) dopamine receptor): 3980 nM
Ki [3]: 1580 nM
Ki [11]: 2510 nM
Ki [4]: 2510 nM
Ki [5]: 1000 nM
Ki (D(3) dopamine receptor): 794 nM
Ki [6]: 316 nM
Ki [7]: 1260 nM
Ki [12]: 251 nM
IC50 (Cytochrome P450 2C9): > 100000 nM
IC50 (Cytochrome P450 2D6): 11000 nM
IC50 (Cytochrome P450 1A2): 10000 nM
IC50 (Cytochrome P450 2C19): 46000 nM
Ki [8]: 398 nM
Ki [9]: 251 nM

SMILES: COc1ccc(NS(=O)(=O)c2ccccc2)cc1N1CCN(C)CC1
Ki [1]: 10 nM
Selectivity (Homo sapiens): 80

SMILES: COc1ccc(NS(=O)(=O)c2ccc3c(Cl)cccc3c2)cc1N1CCN(C)CC1
Ki [1]: 0.794 nM
Selectivity (Homo sapiens): > 250

SMILES: COc1ccc(NS(=O)(=O)c2cc(I)ccc2C)cc1N1CCN(C)CC1
Ki [1]: 1 nM
Selectivity (Homo sapiens): > 125

SMILES: COc1ccc(NS(=O)(=O)c2sc3ccc(Cl)cc3c2C)cc1N1CCN(C)CC1
Ki [10]: 3160 nM
Ki [2]: 1000 nM
Ki (D(2) dopamine receptor): 794 nM
Ki [3]: 2510 nM
Ki [11]: 3160 nM
Ki [5]: 501 nM
Ki (D(3) dopamine receptor): 200 nM
Ki [6]: 251 nM
Ki [7]: 1000 nM
Ki [12]: 501 nM
Ki [13]: 2000 nM
Ki [8]: 794 nM
Ki [9]: 200 nM

The remaining molecules from weak to strong by Ki [1], led by results:

Ki [1]: 79.4 nM
SMILES: COc1ccc(NS(=O)(=O)c2ccc([N+](=O)[O-])cc2)cc1N1CCN(C)CC1

Ki [1]: 63.1 nM
SMILES: COc1ccc(NS(=O)(=O)c2cccc(C#N)c2)cc1N1CCN(C)CC1

Ki [1]: 12.6 nM
SMILES: CNc1cc(NS(=O)(=O)c2ccc(N)cc2)cc(NC)n1

Ki [1]: 2 nM
Selectivity (Homo sapiens): > 100
SMILES: COc1ccc(NS(=O)(=O)c2cc(Cl)cc(Cl)c2)cc1N1CCN(C)CC1

Ki [1]: 1.26 nM
Selectivity (Homo sapiens): > 300
SMILES: COc1ccc(NS(=O)(=O)c2c(C)sc3ccc(Cl)cc23)cc1N1CCN(C)CC1
